A selection: hits, their analogues and other compounds. The true share with any hit is near 3.2%.
DAGLB inhibitor: DAGLB lipase inhibitors, primary screen, biochemical, fluorescence, HTS | inhibition, % at 5.17 µM | AID 504411, 2011 | 340,000 compounds, 0.059% hits | HEK293T DAGLB membrane lysate, EnzChek fluorogenic substrate; in the data active = inhibition above about 34%;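 also: 0% = enzyme with vehicle and 100% = wells lacking enzyme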
ABHD4 inh: ABHD4 inhibitors, primary screen, biochemical, fluorescence polarization, mouse; 370,000 compounds, 0.54% hits; purified mABHD4, FP-Rh probe fluorescence polarization; AID 720543, 2013; (Lyso)-N-acylphosphatidylethanolamine lipase (Mus musculus), Q8VD66; inhibition, % at 8.92 µM;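 active = inhibition exceeding the mean over every tested compound plus 3 SD, cut at about 30% in these data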;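 also: 0% = plate median of compound wells and 100% = S159A mutant with DMSO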
Target sequence (Q8VD66 whole entry, looked up): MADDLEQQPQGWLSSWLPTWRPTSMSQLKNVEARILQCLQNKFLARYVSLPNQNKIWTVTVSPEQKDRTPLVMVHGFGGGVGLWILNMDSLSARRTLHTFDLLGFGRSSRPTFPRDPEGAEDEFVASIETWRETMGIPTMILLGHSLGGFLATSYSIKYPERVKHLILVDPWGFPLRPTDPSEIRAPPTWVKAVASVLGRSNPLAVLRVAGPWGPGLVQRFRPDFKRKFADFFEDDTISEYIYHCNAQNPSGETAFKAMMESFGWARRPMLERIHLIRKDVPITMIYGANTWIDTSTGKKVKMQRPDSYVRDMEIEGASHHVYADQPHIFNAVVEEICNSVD
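System: mouse ABHD4 enzyme, wild type / Medium: HEPES pH 7.0, NaCl, Pluronic buffer / Reagent: FP-Rh activity-based fluorescent probe / Control set: S159A mutant high control, sample median low control / Detection: fluorescence polarization with parallel and perpendicular emission, 525/598 nm / Schedule: 45 min + 60 min at 25 °C / Compound dosing: 8.92 µM, single dose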
HTRA1 inh: HTRA1 serine protease inhibitors, primary screen, biochemical, fluorescence polarization, HTS; 340,000 compounds, 0.5% hits; Q92743; recombinant HTRA1, FP-rhodamine activity-based probe; inhibition, % at 5.96 µM; in the data active = inhibition above about 36%;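 also: 0% = enzyme with DMSO and 100% = wells lacking enzyme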
PRMT1 FP inh: PRMT1 methyltransferase inhibitors, primary screen, biochemical, fluorescence polarization; inhibition, % at 2.79 µM; 370,000 compounds, 1.3% hits; recombinant PRMT1, activity-based probe fluorescence polarization; Protein arginine N-methyltransferase 1 (Homo sapiens), Q99873;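 active = inhibition above about 21% made by adding two undisclosed values, limit read from the data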
LEDGF integ inh: blockers of LEDGF/p75-dependent integrase strand transfer – biochemical, TR-FRET, high throughput, primary screen; HIV-1 integrase (with human LEDGF/p75); TR-FRET IN-LEDGF/p75 DNA integration, Eu/Cy5; inhibition, % at 3.7 µM; 370,000 compounds, 0.64% hits;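 active = inhibition above the screen-wide mean plus 3 SD, cut at about 13% in these data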;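 also: signal is the Cy5 over europium emission ratio at 671 and 618 nm; 0% = plate median of compound wells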
rCAG RNA binder: binders of r(CAG) RNA repeats, primary screen, biochemical, fluorescence; 370,000 compounds, 1.3% hits; inhibition, % at 3 µM; r(CAG) RNA repeat, TO-PRO-1 dye displacement fluorescence; AID 651821, 2012;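 active = inhibition above the plate cutoff, the mean of all test compounds on that plate plus 3 SD, cut at about 35% in these data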;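 also: 0% = DMSO alone and 100% = 100 µM mitoxantrone as full dye displacement; higher means more dye released from RNA so lower well fluorescence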
PRMT1 confirm: PRMT1 methyltransferase inhibitors, confirmation, biochemical, fluorescence polarization, triplicate; 3,300 compounds, 42% hits; shares compounds with PRMT1 FP inh; recombinant His-PRMT1, activity-based probe fluorescence polarization; inhibition, % at 2.79 µM;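 active = mean inhibition across replicates above the hit cutoff derived for the earlier primary screen, cut at about 22% in these data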
mABHD4 conf: ABHD4 inhibitors, retest, confirmation, biochemical, fluorescence polarization, mouse. shares compounds with ABHD4 inh. purified mABHD4, FP-Rh probe fluorescence polarization. inhibition, % at 8.92 µM. 1,800 compounds, 55% hits. AID 720658, 2013;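 active = mean inhibition across replicates above the hit cutoff set in the primary screen, cut at about 30% in these data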;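 also: 0% = wild-type ABHD4 with DMSO and 100% = catalytically dead S159A mutant with DMSO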
Active calls of the source: *; i = inactive; nt = no result given.

SMILES	DAGLB inhibitor	ABHD4 inh	HTRA1 inh	PRMT1 FP inh	LEDGF integ inh	rCAG RNA binder	PRMT1 confirm	mABHD4 conf
N/C(Cc1cccc2ccccc12)=N\OC(=O)c1ccccc1F	-8	48*	1	49*	4	8	4	3
CCCn1c(SCC#N)nc2c(c1=O)C1(CCCC1)Cc1ccccc1-2	-14	-20	-28	1	-1	-1	nt	nt
Oc1ccc(Br)cc1C=Nc1ccc2c3c(cccc13)CC2	-11	55*	20	56*	1	-21	9	22
CCCCOc1ccc(S(=O)(=O)NC(=O)C2(C)CCN2C(=O)c2cccc(F)c2)cc1 (configuration not stated)	nt	2	nt	0	-3	27	nt	nt
CN(CCC#N)c1ccc(/C=C(\C#N)c2ccccn2)cc1	1	89*	0	194*	2	i	0	-7
O=c1c(-c2cccc3ccccc23)[n+]([O-])c2ccccc2n1O	-2	49*	3	25*	0	5	-1	14
CCCc1cc(=O)n(-c2nc3ccccc3s2)[nH]1	5	1	4	-2	0	17	nt	nt
CC(=O)c1ccc(-n2c(CCC(=O)O)ccc2-c2cccs2)cc1	5	4	10	63*	-2	5	3	nt
C/C(=N\Nc1ccc(Cl)c(C(=O)O)c1)c1ccc[nH]1	7	35*	17	32*	7	33	5	50*
O=C(Nc1cccc(F)c1)c1cccnc1N1CCOCC1	-2	-10	-1	3	3	-1	nt	nt
COC(=O)CNc1ccc2c(c1)OCO2	1	12	9	36*	-1	5	5	nt
CCC(C)[C@H](NC(=O)[C@@H]1CSC2c3ccccc3C(=O)N21)C(=O)N1CCCCC1 (some centres not stated)	1	4	1	-2	2	-2	nt	nt
O=C1NC(=O)C2(N1)C(=O)c1cccc3cccc2c13 (configuration not stated)	-20	78*	23	139*	1	-73	72*	16
O=[N+]([O-])c1ccc(NN=C(C2CC2)C2CC2)c([N+](=O)[O-])c1	4	12	4	5	2	5	nt	nt
CCOc1ccc(CC2c3cc(OCC)c(OCC)cc3CCN2C(=O)c2cc(OC)c(OC)c(OC)c2)cc1OCC (configuration not stated)	1	3	0	-1	2	-1	nt	nt
CCCCCC(O)CCc1n[nH]c(=S)n1-c1ccccc1 (configuration not stated)	-1	6	-1	0	3	-1	nt	nt
CCOC(=O)C(=C1Nc2ccccc2N1)n1c(-c2ccco2)nc2ccccc21	nt	32*	nt	29*	3	30	88*	13
Cc1cc(C)cc(NC(=O)CSc2nc3[nH]c(=O)cc(O)c3s2)c1	9	5	-21	11	-2	18	nt	nt
CC1OC(CC(=O)O)CC2=C1C(=O)c1c(O)cccc1C2=O (configuration not stated)	-2	40*	19	95*	40*	12	46*	44*
CC1=C(C#N)CCC(=O)N1Cc1c(C)cc(C)cc1C	-2	-3	-5	2	1	-7	nt	nt
Cc1ccc(C)c(N2CCN(C(=O)CCc3nc(-c4ccccc4Br)no3)CC2)c1	-8	-11	-27	-1	-4	3	nt	nt
Cc1ccc(-c2onc3ccc(C4OCCO4)cc23)cc1	-6	-3	-39	-1	7	1	nt	nt
CCOC(=O)CNC(=O)CSc1nc(-c2ccccc2)ns1	2	-5	3	43*	1	-3	4	nt
O=c1[nH]c(S)c(/C=C2\C=Nc3ccccc32)s1	nt	30*	nt	48*	10	11	31*	35*
CN1c2ccsc2/C(=N/Nc2ccccc2)CS1(=O)=O	4	32*	33	38*	-1	6	1	5
SMILES	DAGLB inhibitor	ABHD4 inh	HTRA1 inh	PRMT1 FP inh	LEDGF integ inh	rCAG RNA binder	PRMT1 confirm	mABHD4 conf
COc1ccccc1N(C(C)=O)C1=C(Cl)C(=O)c2ccccc2C1=O	-2	39*	23	94*	2	6	89*	46*
Nc1ncc(N=Nc2cc(C(=O)O)ccc2Cl)s1	2	42*	5	26*	1	10	29*	62*
Cc1ccc(S(=O)(=O)NC2CC(C)(C)NC(C)(C)C2)cc1	0	1	2	-2	0	-4	nt	nt
Nc1ccc2nc3c(=O)n(CCc4ccccc4)c(=O)[nH]c3nc2c1	nt	40*	nt	136*	9	-222	123*	30*
CCCSC1=N/C(=C\C=C\c2ccco2)C(=O)S1	8	36*	30	48*	69*	76*	12	4
S=c1nc(-c2ccccc2Cl)[nH][nH]1	0	3	-1	6	-5	-1	nt	nt
Cc1ccc(NC(=O)Nc2cccs2)c(Cl)c1	-6	-3	-3	21	-3	6	nt	nt
Cc1nnc(NNS(=O)(=O)c2ccc(Cl)cc2)[nH]c1=O	2	-8	3	5	0	-2	nt	nt
O=C(Nc1cccc(C(F)(F)F)c1)c1cccc(NS(=O)(=O)c2ccc(Br)c(C(=O)O)c2)c1	2	-1	-3	2	-2	13	nt	nt
O=C1/C(=C/c2cccc3ccccc23)CCCc2ccccc21	-19	-8	-25	-1	-2	0	nt	nt
Nc1ccc2nc3c(=O)n(C4CCCCC4)c(=O)[nH]c3nc2c1	-102	43*	31	145*	-2	i	132*	41*
COc1ccc(S[C@]2(C(=O)N(C)C)CC(=O)N(C(=O)C3CC3)[C@@H]2c2ccc(OC)cc2)cc1	nt	34*	nt	42*	0	3	34*	32*
Cc1cccc(NC(=O)CSc2cn[nH]n2)c1	0	2	0	-1	2	1	nt	nt
CCN(CC)C(=O)CSc1nc2ccccc2c(=O)n1-c1ccccc1OC	-5	5	4	1	3	-6	nt	nt

Screens: PubChem, The Scripps Research Institute Molecular Screening Center
